Measurements from PubChem BioAssay AID504768 (Southern Research Specialized Biocontainment Screening …, 2011).
Calls of active or inactive are those of the source.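 How the source made its calls: active means phage lysis blocked by at least 50% at any tested concentration; inactive means the rest.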

Test: protection of E. coli UTI89 from K1F – UTI89 strain, C7 control, set 4, capsule biogenesis inhibitor project, confirmation (AID 504768)
Conditions: OD600, at 300 µM (top of the series); inhibition of phage lysis: at the top concentration
Outline: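 Test system: E. coli UTI89 (K1) and kpsM mutant bacterial cultures; dosing: DMSO at 1% final; schedule: 1.25 h compound pre-incubation at 37 °C shaking, lysis read 3 h post-phage; detection: OD600 absorbance; control set: kpsM mutant resisting phage; repeats: four replicate wells per compound concentration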
For `O=C(Nc1nc2c(F)cc(F)cc2s1)c1ccncc1`, the “inhibition of phage lysis” value was 0% (inactive). In the case of `O=C(Nc1nc2c(F)cc(F)cc2s1)c1cccnc1`, the “inhibition of phage lysis” value is reported as 0% (inactive). With `O=C(Nc1nc2c(F)cc(F)cc2s1)c1ccccc1` the “inhibition of phage lysis” value was 0% (inactive). For `O=C(Nc1nc2ccccc2s1)c1ccncc1`, the “inhibition of phage lysis” value was 0% (inactive). In the case of `O=C(Nc1nc2c(Cl)cc(Cl)cc2s1)c1ccccn1`, the “inhibition of phage lysis” value is reported as 0% (inactive). In the case of `O=C(Nc1nc2ccccc2s1)c1cccnc1`, the “inhibition of phage lysis” value is reported as 0% (inactive). With `Cc1cc(C)c2nc(NC(=O)c3ccccn3)sc2c1` the “inhibition of phage lysis” value was 0% (inactive). In the case of `O=C(Nc1nc2ccc(F)cc2s1)c1ccccn1`, the “inhibition of phage lysis” value is reported as 0% (inactive). With `O=C(Nc1nc2c(F)cccc2s1)c1ccccn1` the “inhibition of phage lysis” value was 0% (inactive).
